Assay results reported in ChEMBL document CHEMBL2169846, “Design and synthesis of Pictet-Spengler condensation products that exhibit oncogenic-RAS synthetic lethality and induce non-apoptotic cell death” (Bioorg Med Chem Lett, 2012).
The source made the active and inactive calls. No cut-off for these calls is given here.

Molecular target: E3 ubiquitin-protein ligase Mdm2 (Homo sapiens) (UniProt Q00987)
Experiment: Inhibition of wild type Mdm2 at 20 ug/mL after 2 hrs by cell-based luciferase assay
Conditions: not given

Sequence of E3 ubiquitin-protein ligase Mdm2 (Homo sapiens) (Q00987 whole entry, looked up): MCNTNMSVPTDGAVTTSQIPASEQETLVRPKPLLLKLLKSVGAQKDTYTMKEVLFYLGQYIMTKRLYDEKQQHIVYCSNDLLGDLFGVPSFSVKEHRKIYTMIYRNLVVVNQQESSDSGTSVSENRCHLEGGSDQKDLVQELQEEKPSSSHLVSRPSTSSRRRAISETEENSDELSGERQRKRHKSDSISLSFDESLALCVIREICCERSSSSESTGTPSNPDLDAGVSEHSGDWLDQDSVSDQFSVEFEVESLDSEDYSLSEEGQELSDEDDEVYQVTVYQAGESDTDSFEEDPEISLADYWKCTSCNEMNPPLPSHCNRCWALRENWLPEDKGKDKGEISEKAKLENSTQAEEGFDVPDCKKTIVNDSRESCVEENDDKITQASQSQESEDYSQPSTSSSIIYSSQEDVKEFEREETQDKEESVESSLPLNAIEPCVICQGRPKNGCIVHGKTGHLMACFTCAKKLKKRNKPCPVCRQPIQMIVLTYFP

Q: With `O=Cc1nccc2c1[nH]c1ccccc12` as the compound, how does the inhibition read?
A: Its inhibition is “inactive”.

Q: For `CCOC(=O)C1c2c(c3ccccc3n2C)CCN1C(=O)OC(C)(C)C` (stereo not given), which inhibition is on record?
A: Its inhibition is “inactive”.

Q: With `COC(OC)c1nccc2c1[nH]c1ccccc12` as the compound, how does the inhibition read?
A: Its inhibition is “inactive”.

Q: Which inhibition does the source give for `CCCN1C(=O)C(CC(C)C2NCCc3c2[nH]c2ccccc32)C(=O)N(CCC)C1=O` (stereo not given) here?
A: Its inhibition is “inactive”.

Q: With `CC(C)(C)OC(=O)N1CCc2c(n(C(=O)OC(C)(C)C)c3ccccc23)C1CC=O` (stereo not given) as the compound, how does the inhibition read?
A: Its inhibition is “inactive”.

Q: Which inhibition does the source give for `CCOC(=O)C1c2[nH]c3ccccc3c2CCN1C(=O)OCc1ccccc1` (stereo not given) here?
A: The inhibition was “inactive”.

Q: Which inhibition does the source give for `CN1C(=O)C(CCC2NCCc3c2[nH]c2ccccc32)C(=O)N(C)C1=O` (stereo not given) here?
A: The inhibition was “inactive”.

Test system: E3 ubiquitin-protein ligase Mdm2 (Homo sapiens), Q00987 [C464A]
Sequence (Q00987 whole entry C464A): as the sequence (Q00987 whole entry, looked up) above, with C464A counted along it
Experiment: Inhibition of Mdm2 C464A mutant at 20 ug/mL after 2 hrs by cell-based luciferase assay
Conditions: not given

Q: With `O=Cc1nccc2c1[nH]c1ccccc12` as the compound, how does the inhibition read?
A: The inhibition was “inactive”.

Q: With `CCOC(=O)C1c2c(c3ccccc3n2C)CCN1C(=O)OC(C)(C)C` (stereo not given) as the compound, how does the inhibition read?
A: Its inhibition is “inactive”.

Q: For `COC(OC)c1nccc2c1[nH]c1ccccc12`, which inhibition is on record?
A: Its inhibition is “inactive”.

Q: For `CCCN1C(=O)C(CC(C)C2NCCc3c2[nH]c2ccccc32)C(=O)N(CCC)C1=O` (stereo not given), which inhibition is on record?
A: The inhibition was “inactive”.

Q: With `CC(C)(C)OC(=O)N1CCc2c(n(C(=O)OC(C)(C)C)c3ccccc23)C1CC=O` (stereo not given) as the compound, how does the inhibition read?
A: The inhibition was “inactive”.

Q: For `CCOC(=O)C1c2[nH]c3ccccc3c2CCN1C(=O)OCc1ccccc1` (stereo not given), which inhibition is on record?
A: Its inhibition is “inactive”.

Q: Which inhibition does the source give for `CN1C(=O)C(CCC2NCCc3c2[nH]c2ccccc32)C(=O)N(C)C1=O` (stereo not given) here?
A: Its inhibition is “inactive”.

Test system: HT-1080
Experiment: Cytotoxicity against human HT1080 cells after 48 hrs by alamar blue assay
Assay type: functional
Conditions: HT-1080, 48 h, read-out: LC50 (the source's name)

Q: For `O=Cc1nccc2c1[nH]c1ccccc12`, which CC50 is on record?
A: The CC50 was 67.5 µM.

Q: Which CC50 does the source give for `CC(C)(C)OC(=O)N1CCc2c(n(C(=O)OC(C)(C)C)c3ccccc23)C1CC=O` (stereo not given) here?
A: The CC50 was 15.2 µM.

Test system: RKO
Experiment: Cytotoxicity against human RKO cells after 48 hrs by alamar blue assay
Assay type: functional
Conditions: read-out: LC50 (the source's name)

Q: For `O=Cc1nccc2c1[nH]c1ccccc12`, which CC50 is on record?
A: The CC50 was 11.1 µM.

Q: For `CC(C)(C)OC(=O)N1CCc2c(n(C(=O)OC(C)(C)C)c3ccccc23)C1CC=O` (stereo not given), which CC50 is on record?
A: The CC50 was 7 µM.

Q: With `CCOC(=O)C1c2[nH]c3ccccc3c2CCN1C(=O)OCc1ccccc1` (stereo not given) as the compound, how does the CC50 read?
A: Its CC50 is 14.8 µM.

Test system: U2OS
Experiment: Cytotoxicity against human U2OS cells after 48 hrs by alamar blue assay
Assay type: functional
Conditions: read-out: LC50 (the source's name)

Q: Which CC50 does the source give for `CC(C)(C)OC(=O)N1CCc2c(n(C(=O)OC(C)(C)C)c3ccccc23)C1CC=O` (stereo not given) here?
A: The CC50 was 10.3 µM.

Q: Which CC50 does the source give for `CCOC(=O)C1c2[nH]c3ccccc3c2CCN1C(=O)OCc1ccccc1` (stereo not given) here?
A: Its CC50 is 12.9 µM.

Test system: not listed separately
Experiment: Cytotoxicity against human HT1299 cells after 48 hrs by alamar blue assay
Assay type: functional
Conditions: HT1299, 48 h, read-out: LC50 (the source's name)

Q: With `O=Cc1nccc2c1[nH]c1ccccc12` as the compound, how does the CC50 read?
A: The CC50 was 67.5 µM.

Q: With `CC(C)(C)OC(=O)N1CCc2c(n(C(=O)OC(C)(C)C)c3ccccc23)C1CC=O` (stereo not given) as the compound, how does the CC50 read?
A: The CC50 was 11.8 µM.

Q: Which CC50 does the source give for `CCOC(=O)C1c2[nH]c3ccccc3c2CCN1C(=O)OCc1ccccc1` (stereo not given) here?
A: The CC50 was 52.9 µM.

Test system: not listed separately
Experiment: Cytotoxicity against human BJeH cells expressing wild type RAS after 48 hrs by alamar blue assay
Assay type: functional, cell-based
Conditions: read-out: LC50 (the source's name)

Q: For `COC(OC)c1nccc2c1[nH]c1ccccc12`, which CC50 is on record?
A: Its CC50 is 82.6 µM.

Q: Which CC50 does the source give for `CC(C)(C)OC(=O)N1CCc2c(n(C(=O)OC(C)(C)C)c3ccccc23)C1CC=O` (stereo not given) here?
A: Its CC50 is 48.3 µM.

Q: For `CCOC(=O)C1c2[nH]c3ccccc3c2CCN1C(=O)OCc1ccccc1` (stereo not given), which CC50 is on record?
A: The CC50 was 52.9 µM.

Test system: not listed separately
Experiment: Cytotoxicity against human BJeLR cells expressing RAS G12V mutant after 48 hrs by alamar blue assay
Assay type: functional, cell-based
Conditions: read-out: LC50 (the source's name)

Q: With `O=Cc1nccc2c1[nH]c1ccccc12` as the compound, how does the CC50 read?
A: The CC50 was 32.4 µM.

Q: Which CC50 does the source give for `COC(OC)c1nccc2c1[nH]c1ccccc12` here?
A: The CC50 was 7.8 µM.

Q: Which CC50 does the source give for `CC(C)(C)OC(=O)N1CCc2c(n(C(=O)OC(C)(C)C)c3ccccc23)C1CC=O` (stereo not given) here?
A: Its CC50 is 23.4 µM.

Q: With `CCOC(=O)C1c2[nH]c3ccccc3c2CCN1C(=O)OCc1ccccc1` (stereo not given) as the compound, how does the CC50 read?
A: Its CC50 is 12.9 µM.

Test system: HT-1080
Experiment: Cytotoxicity against human HT1080 cells at 20 ug/mL after 48 hrs by alamar blue assay
Assay type: functional, cell-based
Conditions: not given
Outline: (§1)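 Each cell line exposed for 48 h to a 2-fold, 12-point dilution series beginning at 20 µg/mL. Viability by Alamar blue; LC50 derived from the curves.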

Q: For `CCOC(=O)C1c2c(c3ccccc3n2C)CCN1C(=O)OC(C)(C)C` (stereo not given), which Activity is on record?
A: The Activity was “inactive”.

Q: Which Activity does the source give for `COC(OC)c1nccc2c1[nH]c1ccccc12` here?
A: Its Activity is “inactive”.

Q: For `CCCN1C(=O)C(CC(C)C2NCCc3c2[nH]c2ccccc32)C(=O)N(CCC)C1=O` (stereo not given), which Activity is on record?
A: The Activity was “inactive”.

Q: With `CN1C(=O)C(CCC2NCCc3c2[nH]c2ccccc32)C(=O)N(C)C1=O` (stereo not given) as the compound, how does the Activity read?
A: The Activity was “inactive”.

Test system: RKO
Experiment: Cytotoxicity against human RKO cells at 20 ug/mL after 48 hrs by alamar blue assay
Assay type: functional, cell-based
Conditions: not given
Outline: as §1

Q: Which Activity does the source give for `CCOC(=O)C1c2c(c3ccccc3n2C)CCN1C(=O)OC(C)(C)C` (stereo not given) here?
A: Its Activity is “inactive”.

Q: Which Activity does the source give for `COC(OC)c1nccc2c1[nH]c1ccccc12` here?
A: Its Activity is “inactive”.

Q: For `CCCN1C(=O)C(CC(C)C2NCCc3c2[nH]c2ccccc32)C(=O)N(CCC)C1=O` (stereo not given), which Activity is on record?
A: Its Activity is “inactive”.

Q: Which Activity does the source give for `CN1C(=O)C(CCC2NCCc3c2[nH]c2ccccc32)C(=O)N(C)C1=O` (stereo not given) here?
A: The Activity was “inactive”.

Test system: MCF7
Experiment: Cytotoxicity against human MCF7 cells at 20 ug/mL after 48 hrs by alamar blue assay
Assay type: functional, cell-based
Conditions: not given
Outline: as §1

Q: With `O=Cc1nccc2c1[nH]c1ccccc12` as the compound, how does the Activity read?
A: Its Activity is “inactive”.

Q: With `CCOC(=O)C1c2c(c3ccccc3n2C)CCN1C(=O)OC(C)(C)C` (stereo not given) as the compound, how does the Activity read?
A: The Activity was “inactive”.

Q: For `COC(OC)c1nccc2c1[nH]c1ccccc12`, which Activity is on record?
A: The Activity was “inactive”.

Q: For `CCCN1C(=O)C(CC(C)C2NCCc3c2[nH]c2ccccc32)C(=O)N(CCC)C1=O` (stereo not given), which Activity is on record?
A: The Activity was “inactive”.

Q: For `CN1C(=O)C(CCC2NCCc3c2[nH]c2ccccc32)C(=O)N(C)C1=O` (stereo not given), which Activity is on record?
A: The Activity was “inactive”.

Test system: U2OS
Experiment: Cytotoxicity against human U2OS cells at 20 ug/mL after 48 hrs by alamar blue assay
Assay type: functional, cell-based
Conditions: not given

Q: With `O=Cc1nccc2c1[nH]c1ccccc12` as the compound, how does the Activity read?
A: The Activity was “inactive”.

Q: For `CCOC(=O)C1c2c(c3ccccc3n2C)CCN1C(=O)OC(C)(C)C` (stereo not given), which Activity is on record?
A: Its Activity is “inactive”.

Q: Which Activity does the source give for `COC(OC)c1nccc2c1[nH]c1ccccc12` here?
A: Its Activity is “inactive”.

Q: For `CCCN1C(=O)C(CC(C)C2NCCc3c2[nH]c2ccccc32)C(=O)N(CCC)C1=O` (stereo not given), which Activity is on record?
A: The Activity was “inactive”.

Q: Which Activity does the source give for `CN1C(=O)C(CCC2NCCc3c2[nH]c2ccccc32)C(=O)N(C)C1=O` (stereo not given) here?
A: The Activity was “inactive”.

Test system: HT1299
Experiment: Cytotoxicity against human HT1299 cells at 20 ug/mL after 48 hrs by alamar blue assay
Assay type: functional, cell-based
Conditions: not given
Outline: as §1

Q: For `CCOC(=O)C1c2c(c3ccccc3n2C)CCN1C(=O)OC(C)(C)C` (stereo not given), which Activity is on record?
A: The Activity was “inactive”.

Q: Which Activity does the source give for `COC(OC)c1nccc2c1[nH]c1ccccc12` here?
A: The Activity was “inactive”.

Q: Which Activity does the source give for `CCCN1C(=O)C(CC(C)C2NCCc3c2[nH]c2ccccc32)C(=O)N(CCC)C1=O` (stereo not given) here?
A: The Activity was “inactive”.

Q: Which Activity does the source give for `CN1C(=O)C(CCC2NCCc3c2[nH]c2ccccc32)C(=O)N(C)C1=O` (stereo not given) here?
A: Its Activity is “inactive”.

Test system: BJeH
Experiment: Cytotoxicity against human BJeH cells expressing wild type RAS at 20 ug/mL after 48 hrs by alamar blue assay
Assay type: functional, cell-based
Conditions: not given

Q: With `O=Cc1nccc2c1[nH]c1ccccc12` as the compound, how does the Activity read?
A: Its Activity is “inactive”.

Q: Which Activity does the source give for `CCOC(=O)C1c2c(c3ccccc3n2C)CCN1C(=O)OC(C)(C)C` (stereo not given) here?
A: Its Activity is “inactive”.

Q: For `CCCN1C(=O)C(CC(C)C2NCCc3c2[nH]c2ccccc32)C(=O)N(CCC)C1=O` (stereo not given), which Activity is on record?
A: Its Activity is “inactive”.

Q: Which Activity does the source give for `CN1C(=O)C(CCC2NCCc3c2[nH]c2ccccc32)C(=O)N(C)C1=O` (stereo not given) here?
A: The Activity was “inactive”.

Test system: BJeLR
Experiment: Cytotoxicity against human BJeLR cells expressing RAS G12V mutant at 20 ug/mL after 48 hrs by alamar blue assay
Assay type: functional, cell-based
Conditions: not given

Q: For `CCOC(=O)C1c2c(c3ccccc3n2C)CCN1C(=O)OC(C)(C)C` (stereo not given), which Activity is on record?
A: Its Activity is “inactive”.

Q: For `CCCN1C(=O)C(CC(C)C2NCCc3c2[nH]c2ccccc32)C(=O)N(CCC)C1=O` (stereo not given), which Activity is on record?
A: The Activity was “inactive”.

Q: Which Activity does the source give for `CN1C(=O)C(CCC2NCCc3c2[nH]c2ccccc32)C(=O)N(C)C1=O` (stereo not given) here?
A: The Activity was “inactive”.
